Data published in ChEMBL document CHEMBL4834419 (J Med Chem, 2021).
Calls of active or inactive are those of the source. No cut-off for these calls is given here.

What was measured:
[1] = biological target: T1, Retinoic acid receptor RXR-beta (Homo sapiens, UniProt P28702); experiment: Agonist activity at human RXRbeta transfected in human HEK293T cells co-expressing pFR/pRL-Luc incubated for 14 to 16 hrs by hybrid reporter gene assay; format: cell-based
T1 sequence (P28702 whole entry): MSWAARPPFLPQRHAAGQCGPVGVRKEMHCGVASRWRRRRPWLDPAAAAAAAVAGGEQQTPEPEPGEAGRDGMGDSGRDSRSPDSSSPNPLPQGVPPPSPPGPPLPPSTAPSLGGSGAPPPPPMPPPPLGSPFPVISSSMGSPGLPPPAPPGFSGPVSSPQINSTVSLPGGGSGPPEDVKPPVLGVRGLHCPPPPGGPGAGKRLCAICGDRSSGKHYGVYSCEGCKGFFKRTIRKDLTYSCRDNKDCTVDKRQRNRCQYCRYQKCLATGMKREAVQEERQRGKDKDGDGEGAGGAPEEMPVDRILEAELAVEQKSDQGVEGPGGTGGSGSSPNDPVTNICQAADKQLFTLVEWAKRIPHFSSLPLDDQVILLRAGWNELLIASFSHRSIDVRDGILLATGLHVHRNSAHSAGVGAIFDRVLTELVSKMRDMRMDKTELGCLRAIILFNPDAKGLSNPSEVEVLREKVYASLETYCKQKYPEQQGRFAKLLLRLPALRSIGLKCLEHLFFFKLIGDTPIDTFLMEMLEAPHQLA

[2] = biological target: T2, Retinoic acid receptor RXR-alpha (Homo sapiens, UniProt P19793); experiment: Agonist activity at human RXRalpha transfected in human HEK293T cells co-expressing pFR/pRL-Luc incubated for 14 to 16 hrs by hybrid reporter gene assay; format: cell-based
T2 sequence (P19793 whole entry): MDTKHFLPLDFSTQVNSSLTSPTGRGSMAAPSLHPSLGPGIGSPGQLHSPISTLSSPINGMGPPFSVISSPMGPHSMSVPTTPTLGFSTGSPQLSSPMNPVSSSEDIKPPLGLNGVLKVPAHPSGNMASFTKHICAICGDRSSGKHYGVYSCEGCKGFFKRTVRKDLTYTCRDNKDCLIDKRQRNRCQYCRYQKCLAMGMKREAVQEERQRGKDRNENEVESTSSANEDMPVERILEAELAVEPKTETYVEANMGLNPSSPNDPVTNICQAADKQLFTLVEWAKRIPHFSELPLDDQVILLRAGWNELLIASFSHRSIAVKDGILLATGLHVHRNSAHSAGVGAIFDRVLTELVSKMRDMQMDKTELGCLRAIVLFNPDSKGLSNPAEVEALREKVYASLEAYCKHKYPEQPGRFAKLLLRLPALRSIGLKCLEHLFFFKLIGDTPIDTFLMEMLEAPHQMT

[3] = Metabolic stability in Sprague-Dawley rat liver microsomes assessed as compound degradation at 10 uM incubated for 60 min by HPLC analysis; format: ADME; settings: 1 h
Outline: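 Compound at 10 μM final in 0.1 M phosphate, pH 7.4, was preincubated 5 min at 37 °C with an NADPH-regenerating system. Sprague-Dawley rat liver microsomes were then added. Reactions were stopped with ice-cold methanol at 0, 15, 30 and 60 min and remaining compound quantified by HPLC against an external calibration. Controls: no NADPH, heat-inactivated microsomes. Three independent experiments.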

[4] = biological target: T3, Retinoic acid receptor RXR-gamma (Homo sapiens, UniProt P48443); experiment: Agonist activity at human RXRgamma transfected in human HEK293T cells co-expressing pFR/pRL-Luc incubated for 14 to 16 hrs by hybrid reporter gene assay; format: cell-based
T3 sequence (P48443 whole entry): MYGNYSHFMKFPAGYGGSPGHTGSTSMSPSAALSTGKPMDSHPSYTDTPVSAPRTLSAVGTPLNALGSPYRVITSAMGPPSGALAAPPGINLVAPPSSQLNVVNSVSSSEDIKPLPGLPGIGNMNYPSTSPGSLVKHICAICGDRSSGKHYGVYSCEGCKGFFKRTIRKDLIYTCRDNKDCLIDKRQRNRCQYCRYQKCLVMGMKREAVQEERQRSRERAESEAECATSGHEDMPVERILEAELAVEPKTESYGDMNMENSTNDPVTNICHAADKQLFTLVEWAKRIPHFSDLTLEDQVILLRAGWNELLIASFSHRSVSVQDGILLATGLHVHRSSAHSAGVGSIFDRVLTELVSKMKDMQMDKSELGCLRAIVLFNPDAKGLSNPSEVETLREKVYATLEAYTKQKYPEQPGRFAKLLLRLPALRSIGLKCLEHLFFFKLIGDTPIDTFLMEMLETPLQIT

[5] = biological target: T4, Retinoic acid receptor RXR-gamma (Homo sapiens) (UniProt P48443); experiment: Agonist activity at human RXRgamma transfected in human HEK293T cells co-expressing pFR/pRL-Luc at 50 uM incubated for 14 to 16 hrs by hybrid reporter gene assay; format: cell-based; settings: time 14-16 hrs
T4 sequence (whole entry): T3 sequence (P48443 whole entry)
Outline: (§1)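 Gal4 hybrid reporter assay in HEK293T cells, seeded 24 h before transfection (Lipofectamine LTX, Opti-MEM) with pFR-Luc, pRL-SV40 and pFA-CMV plasmid carrying the hinge region and LBD of the human receptor. After 5 h, compound added in 0.1% DMSO, with 0.1% DMSO alone as untreated control. Dual-Glo luciferase read after 14−16 h; firefly/renilla normalized; duplicates, ≥2 independent experiments.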

[6] = biological target: T5, Retinoic acid receptor RXR-beta (Homo sapiens) (UniProt P28702); experiment: Agonist activity at human RXRbeta transfected in human HEK293T cells co-expressing pFR/pRL-Luc at 30 uM incubated for 14 to 16 hrs by hybrid reporter gene assay; format: cell-based; settings: time 14-16 hrs; outline: as §1
T5 sequence (whole entry): T1 sequence (P28702 whole entry)

[7] = biological target: T4, Retinoic acid receptor RXR-gamma (Homo sapiens); experiment: Agonist activity at human RXRgamma transfected in human HEK293T cells co-expressing pFR/pRL-Luc at 30 uM incubated for 14 to 16 hrs by hybrid reporter gene assay; format: cell-based; settings: time 14-16 hrs; outline: as §1
[8] = biological target: T6, Retinoic acid receptor RXR-alpha (Homo sapiens) (UniProt P19793); experiment: Agonist activity at human RXRalpha transfected in human HEK293T cells co-expressing pFR/pRL-Luc at 30 uM incubated for 14 to 16 hrs by hybrid reporter gene assay; format: cell-based; settings: time 14-16 hrs; outline: as §1
T6 sequence (whole entry): T2 sequence (P19793 whole entry)

EC50 [1] | EC50 [2] | EC50 [4] | Compound | also measured
1500 nM | 1030 nM | – | O=C(O)CCc1nc(-c2cc(Cl)cc(Cl)c2)c(-c2cc(Cl)cc(Cl)c2)o1 | –
50 nM | 60 nM | 0.2 µM | O=C(O)CCc1nc(-c2ccccc2)c(-c2cc(Cl)cc(Cl)c2)o1 | Stabilty [3]: Stable
19100 nM | 17000 nM | – | O=C(O)CCc1nc(-c2ccccc2)c(-c2ccccc2Cl)o1 | Activity [5]: inactive
> 50000 nM | > 50000 nM | > 50 µM | O=C(O)c1nc(-c2ccccc2)c(-c2ccccc2)o1 | –
130 nM | – | 0.5 µM | CC(C)(C)c1cc(-c2oc(CCC(=O)O)nc2-c2ccccc2)cc(C(C)(C)C)c1 | –
39000 nM | 6500 nM | 25 µM | Cc1ccccc1-c1nc(CCC(=O)O)oc1-c1ccccc1 | –
– | – | – | O=C(O)CCc1ncc(-c2ccccc2)o1 | Activity [6]: inactive; Activity [7]: inactive; Activity [8]: inactive
2000 nM | 3100 nM | 3.5 µM | O=C(O)CCc1cc(-c2cc(Cl)cc(Cl)c2)n(-c2cccc(Cl)c2)n1 | –
12400 nM | 8400 nM | – | O=C(O)CCCCc1nc(-c2ccccc2)c(-c2ccccc2)o1 | Activity [5]: inactive
600 nM | – | – | O=C(O)CCc1nc(-c2ccccc2)c(-c2cccc(Cl)c2)o1 | –
870 nM | 510 nM | 1.5 µM | O=C(O)CCc1nc(-c2ccccc2)c(-c2ccc(Cl)c(Cl)c2)o1 | –
1800 nM | 1400 nM | > 10 µM | COc1cccc(-c2oc(CCC(=O)O)nc2-c2ccccc2)c1 | –
– | – | – | O=C(O)Cc1nc(-c2ccccc2)c(-c2ccccc2)o1 | Activity [6]: inactive; Activity [7]: inactive; Activity [8]: inactive
900 nM | 500 nM | 3.5 µM | Cc1cccc(-c2oc(CCC(=O)O)nc2-c2ccccc2)c1 | –
– | – | – | O=C(O)CCc1nc(-c2ccccc2)co1 | Activity [6]: inactive; Activity [7]: inactive; Activity [8]: inactive
– | 1200 nM | 3.2 µM | O=C(O)CCc1nc(-c2ccccc2)c(-c2cccc(Cl)c2Cl)o1 | –
1400 nM | 5800 nM | > 20 µM | O=C(O)CCc1nc(-c2ccccc2)c(-c2cc(Cl)ccc2Cl)o1 | –
14400 nM | – | > 100 µM | Cc1ccc(-c2nc(CCC(=O)O)oc2-c2ccccc2)cc1 | –
13500 nM | 7900 nM | 43 µM | O=C(O)CCCc1nc(-c2ccccc2)c(-c2ccccc2)o1 | –
1600 nM | 1000 nM | > 10 µM | Cc1ccc(-c2oc(CCC(=O)O)nc2-c2ccccc2)cc1 | –
– | – | 19 µM | O=C(O)CCc1nc(-c2ccccc2)c(-c2ccc(Cl)cc2)o1 | –
– | – | – | NC(=O)CCc1nc(-c2ccccc2)c(-c2ccccc2)o1 | Activity [6]: inactive; Activity [7]: inactive; Activity [8]: inactive

EC50 [1] | EC50 [2] | EC50 [4] | Compound | also measured
50 nM | – | – | O=C(O)CCc1nc(-c2ccccc2)c(-c2cc(F)cc(F)c2)o1 | –
1300 nM | 620 nM | 4.5 µM | O=C(O)CCc1nc(-c2ccc(Cl)c(Cl)c2)c(-c2ccccc2)o1 | –
2900 nM | 1900 nM | 6.7 µM | O=C(O)CCc1nc(-c2cccc(Cl)c2)c(-c2ccccc2)o1 | –
– | 16900 nM | > 30 µM | Cc1ccccc1-c1oc(CCC(=O)O)nc1-c1ccccc1 | –
1400 nM | 1600 nM | 4 µM | COc1ccc(-n2nc(CCC(=O)O)cc2-c2cc(Cl)cc(Cl)c2)cc1 | –
270 nM | – | 0.46 µM | O=C(O)CCc1cc(-c2cc(C(F)(F)F)cc(C(F)(F)F)c2)n(-c2ccc(Cl)cc2)n1 | –
1400 nM | 2500 nM | 3 µM | Cc1ccc(-n2nc(CCC(=O)O)cc2-c2cc(Cl)cc(Cl)c2)cc1 | –
25000 nM | – | 40.1 µM | O=C(O)CCc1nc(-c2ccccc2)c(-c2ccccc2)o1 [OXAPROZIN] | –
900 nM | 300 nM | – | Cc1cc(C)cc(-c2oc(CCC(=O)O)nc2-c2ccccc2)c1 | –
> 30000 nM | > 30000 nM | > 30 µM | Cn1ccc(-n2nc(CCC(=O)O)cc2-c2cc(Cl)cc(Cl)c2)n1 | –
2400 nM | 1300 nM | 1.4 µM | O=C(O)CCc1nc(-c2ccc(Cl)cc2)c(-c2ccccc2)o1 | –
80 nM | 70 nM | 0.3 µM | O=C(O)CCc1nc(-c2ccccc2)c(-c2cccc(C(F)(F)F)c2)o1 | –
2000 nM | 7700 nM | 6 µM | N#Cc1ccc(-n2nc(CCC(=O)O)cc2-c2cc(Cl)cc(Cl)c2)cc1 | –
48000 nM | 36000 nM | – | O=C(O)CCc1nc(-c2ccccc2Cl)c(-c2ccccc2)o1 | Activity [5]: inactive
1100 nM | 1300 nM | 3 µM | O=C(O)CCCc1cc(-c2cc(Cl)cc(Cl)c2)n(-c2ccc(Cl)cc2)n1 | –
500 nM | 480 nM | 1.3 µM | O=C(O)CCCc1nc(-c2ccccc2)c(-c2cc(Cl)cc(Cl)c2)o1 | –
470 nM | 430 nM | 1.64 µM | O=C(O)CCc1cc(-c2cc(Cl)cc(Cl)c2)n(-c2ccc(F)cc2)n1 | –
3400 nM | – | 2.8 µM | O=C(O)CCc1nc(-c2cc(Cl)cc(Cl)c2)c(-c2ccccc2)o1 | –
– | – | 1.6 µM | O=C(O)CCc1cc(-c2cc(Cl)cc(Cl)c2)n(-c2ccccc2)n1 | –
290 nM | 180 nM | 0.4 µM | O=C(O)CCc1nc(-c2ccc(Cl)cc2)c(-c2cc(Cl)cc(Cl)c2)o1 | –
4800 nM | – | – | Cc1cccc(-c2nc(CCC(=O)O)oc2-c2ccccc2)c1 | –
